Data reported in ChEMBL document CHEMBL4411275, “Design, synthesis and biological evaluation of quinoline-indole derivatives as anti-tubulin agents targeting the colchicine binding site” (Eur J Med Chem, 2019).

What was measured:
K562 [1] = test: Antiproliferative activity against human K562 cells after 72 hrs by MTT assay; format: functional, cell-based; conditions: K562, 72 h
Summary of the method: (§1)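 Cells preincubated 24 h at 37 °C, 5% CO₂. Compounds added at several concentrations in medium with 0.1% DMSO for 72 h. MTT (5 mg/mL in PBS) then added for 4 h, and optical density read at 490 nm. IC50 taken from dose-response curves; mean ± SD of at least three independent experiments.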

HepG2 = test: Antiproliferative activity against human HepG2 cells after 72 hrs by MTT assay; format: functional, cell-based; conditions: HepG2, 72 h; summary of the method: as §1
KB = test: Antiproliferative activity against human KB cells after 72 hrs by MTT assay; format: functional, cell-based; summary of the method: as §1
MDA-MB-231 = test: Antiproliferative activity against human MDA-MB-231 cells after 72 hrs by MTT assay; format: functional, cell-based; conditions: MDA-MB-231, 72 h; summary of the method: as §1
L02 = test: Antiproliferative activity against human LO2 cells after 72 hrs by MTT assay; format: cell-based; conditions: L02, 72 h; summary of the method: as §1
A549 = test: Antiproliferative activity against human A549 cells after 72 hrs by MTT assay; format: functional, cell-based; conditions: A549, 72 h; summary of the method: as §1
[2] = Antiproliferative activity against human taxol-resistant HCT8/T cells after 72 hrs by MTT assay; format: functional; conditions: HCT-8, 72 h; summary of the method: as §1
[3] = Drug resistance index, ratio of IC50 for taxol-resistant human HCT8/T cells to IC50 for human HCT8 cells; format: functional
Summary of the method: (§2)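 Resistant and parental sensitive lines exposed to a range of compound concentrations in medium with 0.1% DMSO for 72 h at 37 °C, 5% CO2, after 24 h pre-culture. MTT added for 4 h, absorbance read at 490 nm. IC50 from dose-response curves, at least three independent experiments. DRI = IC50 resistant / IC50 parental.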

[4] = Drug resistance index, ratio of IC50 for taxol-resistant human A549/TR cells to IC50 for human A549 cells; format: functional; summary of the method: as §2
K562 [5] = test: Induction of apoptosis in human K562 cells after 48 hrs by […]-based flow cytometric analysis; format: functional, cell-based
[6] = Antiproliferative activity against human ADR-resistant Bel7402/ADR cells after 72 hrs by MTT assay; format: functional; conditions: Bel-7402, 72 h; summary of the method: as §1
[7] = Drug resistance index, ratio of IC50 for ADR-resistant human Bel7402/ADR cells to IC50 for human Bel7402 cells; format: functional; summary of the method: as §2
Tubulin (Sus scrofa) [8] = molecular target: T1, Tubulin (Sus scrofa) (UniProt P02554+P02550); test: Inhibition of [3H]-colchicine binding to biotinylated porcine tubulin at 1 uM after 2 hrs by SPA relative to control; format: protein assay
T1 sequence (P02550 whole entry, looked up): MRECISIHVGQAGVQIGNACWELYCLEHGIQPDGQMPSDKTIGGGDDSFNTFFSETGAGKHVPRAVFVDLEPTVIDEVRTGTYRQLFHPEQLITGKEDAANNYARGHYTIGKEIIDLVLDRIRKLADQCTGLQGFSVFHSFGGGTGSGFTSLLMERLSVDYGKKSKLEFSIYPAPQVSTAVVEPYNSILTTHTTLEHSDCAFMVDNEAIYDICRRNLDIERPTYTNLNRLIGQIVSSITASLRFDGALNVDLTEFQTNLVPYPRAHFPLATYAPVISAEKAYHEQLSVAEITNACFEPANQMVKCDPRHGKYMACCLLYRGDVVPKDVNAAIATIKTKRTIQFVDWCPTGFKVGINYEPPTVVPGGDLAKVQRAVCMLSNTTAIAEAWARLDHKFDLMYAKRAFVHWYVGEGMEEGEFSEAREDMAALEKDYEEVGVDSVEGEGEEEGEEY
T1 sequence (P02554 whole entry, looked up): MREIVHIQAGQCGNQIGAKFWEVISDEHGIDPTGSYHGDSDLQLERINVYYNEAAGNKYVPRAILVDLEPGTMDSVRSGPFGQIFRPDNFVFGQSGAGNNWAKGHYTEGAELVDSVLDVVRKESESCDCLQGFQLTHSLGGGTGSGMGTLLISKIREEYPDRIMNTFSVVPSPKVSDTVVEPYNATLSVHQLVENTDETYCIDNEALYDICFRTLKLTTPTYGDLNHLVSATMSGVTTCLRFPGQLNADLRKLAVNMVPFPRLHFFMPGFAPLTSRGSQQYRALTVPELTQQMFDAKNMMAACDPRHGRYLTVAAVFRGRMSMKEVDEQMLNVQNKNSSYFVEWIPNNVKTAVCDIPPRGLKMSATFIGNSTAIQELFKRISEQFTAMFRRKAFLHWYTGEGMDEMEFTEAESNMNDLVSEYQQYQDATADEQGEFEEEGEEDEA
Summary of the method: (§3)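 Scintillation proximity assay: 0.08 μM [3H]colchicine incubated with biotinylated porcine tubulin (0.5 μg) and test compound for 2 h at 37 °C in 80 mM PIPES pH 6.8, 1 mM EGTA, 10% glycerol, 1 mM MgCl2, 1 mM GTP. Streptavidin SPA beads then added, and bound radioactivity counted by scintillation counter.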

Tubulin (Sus scrofa) [9] = molecular target: T1, Tubulin (Sus scrofa); test: Inhibition of [3H]-colchicine binding to biotinylated porcine tubulin at 5 uM after 2 hrs by SPA relative to control; format: protein assay; summary of the method: as §3
Tubulin (Homo sapiens) = Tubulin (Homo sapiens) (UniProt P68371+Q9H4B7+P0DPH7+P68366+Q13509+Q71U36+P04350+Q3ZCM7+P07437+P68363+Q9BQE3+Q6PEY2+Q13885+Q9BVA1+Q9BUF5); test: Induction of microtubule disruption in human K562 cells after 24 hrs by DAPI staining-based fluorescence assay; format: cell-based
Summary of the method: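 K562 cells exposed 24 h to 1, 2 or 4 nM compound or 0.1% DMSO. Fixed in 4% paraformaldehyde and blocked 20 min with goat serum at room temperature. Incubated with anti-α-tubulin monoclonal antibody for 2 h at 37 °C, then fluorescent antibody, with DAPI nuclear counterstain. Imaged by confocal microscopy.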

K562 [10] = test: Cell cycle arrest in human K562 cells assessed as accumulation of cells at G1 phase at 1 nM after 48 hrs by propidium iodide staining-based flow cytometric analysis (reference value: 69.57%); format: functional
K562 [11] = test: Cell cycle arrest in human K562 cells assessed as accumulation of cells at S phase at 1 nM after 48 hrs by propidium iodide staining-based flow cytometric analysis (reference value: 19.93%); format: functional
K562 [12] = test: Cell cycle arrest in human K562 cells assessed as accumulation of cells at G2 phase at 1 nM after 48 hrs by propidium iodide staining-based flow cytometric analysis (reference value: 10.51%); format: functional
K562 [13] = test: Cell cycle arrest in human K562 cells assessed as accumulation of cells at S phase at 4 nM after 48 hrs by propidium iodide staining-based flow cytometric analysis (reference value: 19.93%); format: functional
K562 [14] = test: Cell cycle arrest in human K562 cells assessed as accumulation of cells at G2 phase at 4 nM after 48 hrs by propidium iodide staining-based flow cytometric analysis (reference value: 10.51%); format: functional
HUVEC = test: Antiproliferative activity against HUVEC at 2 to 4 nM after 6 hrs; format: cell-based; conditions: human, 0.004 µM
H22 (Mus musculus) [15] = test: Antiproliferative activity against mouse H22 cells after 72 hrs by MTT assay; conditions: H22, 72 h
K562 [16] = test: Induction of apoptosis in human K562 cells at 1 nM after 48 hrs by Annexin-V/propidium iodide staining-based flow cytometric analysis (reference value: 5.96%)
K562 [17] = test: Induction of apoptosis in human K562 cells at 2 nM after 48 hrs by Annexin-V/propidium iodide staining-based flow cytometric analysis (reference value: 5.96%)
H22 (Mus musculus) [18] = test: Antitumor activity against mouse H22 cells xenografted in ICR mouse assessed as reduction in tumor weight at 20 mg/kg/day, iv for 21 days relative to control; design: scale not given: the % may be the effect or the level left
K562 [19] = test: Induction of mitochondrial membrane potential loss in human K562 cells assessed as intact mitochondrial membrane at 1 nM after 48 hrs by JC-1 dye-based flow cytometric analysis (RVB = 93.17%)
K562 [20] = test: Induction of mitochondrial membrane potential loss in human K562 cells assessed as intact mitochondrial membrane at 2 nM after 48 hrs by JC-1 dye-based flow cytometric analysis (RVB = 93.17%)
K562 [21] = test: Induction of mitochondrial membrane potential loss in human K562 cells assessed as intact mitochondrial membrane at 4 nM after 48 hrs by JC-1 dye-based flow cytometric analysis (RVB = 93.17%)
K562 [22] = test: Induction of mitochondrial membrane potential loss in human K562 cells assessed as collapsed mitochondrial membrane at 1 nM after 48 hrs by JC-1 dye-based flow cytometric analysis (RVB = 6.17%)
K562 [23] = test: Induction of mitochondrial membrane potential loss in human K562 cells assessed as collapsed mitochondrial membrane at 4 nM after 48 hrs by JC-1 dye-based flow cytometric analysis (RVB = 6.17%)

C=C(c1ccc2c(ccn2CO)c1)c1cc(C)nc2ccccc12 showed an IC50 (K562 [1]) of 2 nM, an IC50 (HepG2) of 6 nM and an IC50 (KB) of 5 nM. It also gave an IC50 (MDA-MB-231) of 6 nM, an IC50 (L02) of 48 nM and an IC50 (A549) of 9 nM. The IC50 [2] was 88 nM, the “Ratio IC50” value [3] was 12.6 and the “Ratio IC50” value [4] was 13.2. The Activity (K562 [5]) was “Dose-dependent effect”, the IC50 [6] was 61 nM and the “Ratio IC50” value [7] was 6.1. For the same molecule, the inhibition (Tubulin (Sus scrofa) [8]) was 79.4%, the inhibition (Tubulin (Sus scrofa) [9]) was 90.5% and the Activity (Tubulin (Homo sapiens)) was “Dose-dependent effect”. For the same molecule, the Activity (K562 [10]) was 60.18%, the Activity (K562 [11]) was 27.38% and the Activity (K562 [12]) was 12.44%. For the same molecule, the Activity (K562 [13]) was 31%, the Activity (K562 [14]) was 23.21% and the Activity (HUVEC) was “Non-Toxic”. For the same molecule, the IC50 (H22 (Mus musculus) [15]) was 6 nM, the Activity (K562 [16]) was 25.7% and the Activity (K562 [17]) was 54.9%. The Activity (H22 (Mus musculus) [18]) was 57.3%, the Activity (K562 [19]) was 70.66% and the Activity (K562 [20]) was 45.4%. For the same molecule, the Activity (K562 [21]) was 26.27%, the Activity (K562 [22]) was 28.99% and the Activity (K562 [23]) was 73.55%.
